The values that follow come from ChEMBL document CHEMBL1833964, “Synthesis, structure-activity relationship and in vitro biological evaluation of N-arylethyl isoquinoline derivatives as Coxsackievirus B3 inhibitors” (Bioorg Med Chem Lett, 2011).

A short description of series [1]: Cytotoxicity against african green monkey Vero cells infected with Coxsackievirus B3 assessed as growth inhibition after 48 hrs by Reed-Muench analysis. The series is classed as cell-based. Conditions: chlorocebus sabaeus, read-out: TC50. Put shortly: (§1)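 Vero cells plated at 2.5 × 10^4 per well and grown 24 h to a monolayer, then exposed to a range of test compound concentrations for 48 h at 37 °C. Cell damage was monitored as CPE, and TC50 came from Reed and Muench analysis. Each experiment was run three times.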

A further series has as its system Coxsackievirus B3. Put plainly: Antiviral activity against Coxsackievirus B3 infected in african green monkey vero cells assessed as inhibition of viral replication by Reed-Muench analysis. The series is classed as functional, organism-based. Conditions: Enterovirus B. The gist of the method: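 Vero monolayers infected with 100 TCID50 CVB3, then kept in maintenance medium (MEM plus 2% FBS) with or without test compound at various concentrations. Viral CPE was scored once the virus control reached 4+. The 50% inhibitory concentration came from Reed and Muench analysis. Three independent experiments.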

Series [2] is described as follows: Selectivity index, ratio of TC50 for african green monkey vero cells to IC50 for Coxsackievirus B3. The series is classed as toxicity, cell-based. Conditions: read-out: Selectivity Index. Put shortly: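 Selectivity index is TC50 divided by IC50. TC50 is from 48 h CPE monitoring of compound-treated uninfected Vero monolayers. IC50 is from CPE scoring at 4+ virus control in Vero cells infected with 100 TCID50 CVB3 and kept in MEM with 2% FBS. Both values came from Reed and Muench analysis, in triplicate experiments.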

Series [3] is described as follows: Cytotoxicity against african green monkey Vero cells infected with Enterovirus 71 assessed as growth inhibition after 48 hrs by Reed-Muench analysis. The series is classed as cell-based. The following applies: chlorocebus sabaeus, read-out: TC50. Put shortly: as §1
The nature of series [4]: Selectivity index, ratio of TC50 for african green monkey vero cells to IC50 for Enterovirus 71. The following applies: read-out: Selectivity Index. Format: toxicity, cell-based.
For another series, the system named is Enterovirus A71. The series is described as follows: Antiviral activity against Enterovirus 71 infected in african green monkey vero cells assessed as inhibition of viral replication by Reed-Muench analysis. The following applies: Enterovirus A. The series is classed as functional, organism-based.

What is called IC50 is the concentration that gives 50% inhibition. Consider `COc1ccc2cc[n+](CCc3ccccc3)cc2c1O`, for which the CC50 at 48 h in series [1] turned out to be 352 µM. In the series on Coxsackievirus B3, the IC50 was 91.1 µM. Further, in series [2], the selectivity ratio was 3.9.

In the case of `COc1cc2c[n+](CCc3ccccc3F)ccc2cc1O`, the CC50 at 48 h in series [1] was determined as 333 µM. Moreover, the IC50 in the series with Coxsackievirus B3 is above 111 µM.

For the molecule `COc1ccccc1CC[n+]1ccc2ccc(O)cc2c1`, in series [1], the CC50 at 48 h was 1060 µM. Besides, the half-inhibitory concentration (IC50) with Coxsackievirus B3 was above 352 µM.

Consider `c1ccc(CC[n+]2ccc3ccc4c(c3c2)OCO4)cc1`, for which the CC50 at 48 h in series [1] is 815 µM; in series [3] it was 820 µM. In addition, the IC50 in the series with Coxsackievirus B3 was 30.4 µM; in the series with Enterovirus A71, 91.1 µM. Also, the selectivity ratio came to 26.8 in series [2] and 9 in series [4].

`Cc1ccccc1CC[n+]1ccc2ccc(O)cc2c1`: the CC50 at 48 h in series [1] was 772 µM. Further, the 50% inhibitory concentration (IC50) in the series with Coxsackievirus B3 was 371 µM. In addition, in series [2], the selectivity ratio was determined as 2.1.

For `COc1cc2cc[n+](CCc3ccccc3F)cc2cc1OC`, in series [1], the CC50 at 48 h came to 206 µM. Moreover, in the series with Coxsackievirus B3, the 50% inhibitory concentration (IC50) is above 53.3 µM.

`COc1cc2cc[n+](CCc3ccc(F)cc3)cc2cc1OC`: the CC50 at 48 h stood at 665 µM in series [1] and 864 µM in series [3]. Further, the values for the IC50 in the series on Coxsackievirus B3 and in the series with Enterovirus A71 were above 320 µM and 107 µM, respectively. Moreover, the selectivity ratio in series [4] came to 8.1.

As for `COc1ccc2cc[n+](CCc3ccccc3C)cc2c1O`, the CC50 at 48 h in series [1] is 584 µM. In addition, the half-inhibitory concentration (IC50) with Coxsackievirus B3 was above 337 µM.

Turning to `COc1cc2c[n+](CCc3ccccc3C)ccc2cc1O`, the CC50 at 48 h in series [1] is 234 µM. Moreover, the IC50 in the series on Coxsackievirus B3 is 112 µM. The selectivity ratio in series [2] amounted to 2.1.

On to `Oc1ccc2cc[n+](CCc3ccc(F)cc3)cc2c1`, for which, in series [1], the CC50 at 48 h came out at 1100 µM. Also, the IC50 with Coxsackievirus B3 was above 336 µM.

As to `COc1cc2c[n+](CCc3ccccc3)ccc2c(OC)c1OC`, in series [1], the CC50 at 48 h was 2780 µM. In the series with Coxsackievirus B3, the IC50 is above 927 µM.

`Oc1ccc2cc[n+](CCc3cccc(Cl)c3)cc2c1`: in series [1], the CC50 at 48 h was determined as 200 µM. Moreover, the half-maximal inhibitory concentration (IC50) in the series with Coxsackievirus B3 is above 38.6 µM.

With `Fc1ccc(CC[n+]2ccc3ccc4c(c3c2)OCO4)cc1`, the CC50 at 48 h worked out at 581 µM in series [1] and 420 µM in series [3]. For the same molecule, the half-inhibitory concentration (IC50) with Coxsackievirus B3 was above 335 µM; with Enterovirus A71, 45.8 µM. Further, the selectivity ratio in series [4] was found to be 9.2.

Consider `COc1ccc(CC[n+]2ccc3ccc(OC)c(OC)c3c2)cc1`, for which the CC50 at 48 h in series [1] turned out to be 49.5 µM. In the series with Coxsackievirus B3, the concentration for half-maximal inhibition (IC50) was above 11.4 µM.

Turning to `COc1ccc2cc[n+](CCc3ccc(F)cc3)cc2c1OC`, in series [1], the CC50 at 48 h is 1380 µM. The half-maximal inhibitory concentration (IC50) in the series with Coxsackievirus B3 was above 320 µM.

Take `COc1ccc(CC[n+]2ccc3ccc(OC)c(O)c3c2)cc1`: the CC50 at 48 h in series [1] was 464 µM. The IC50 in the series with Coxsackievirus B3 is above 107 µM.

`COc1ccc(CC[n+]2ccc3c(OC)c(OC)c(OC)cc3c2)cc1`: in series [1], the CC50 at 48 h is 46 µM. For the same molecule, the IC50 in the series on Coxsackievirus B3 was above 10.6 µM.

With `COc1ccc2cc[n+](CCc3ccccc3)cc2c1OC`, the CC50 at 48 h in series [1] came to 584 µM. Besides, in the series with Coxsackievirus B3, the half-inhibitory concentration (IC50) was 209 µM. Further, the selectivity ratio in series [2] came out at 2.8.

Consider `NC(=O)c1ncn([C@@H]2O[C@H](CO)[C@@H](O)[C@H]2O)n1` [RIBAVIRIN], for which the results for the half-maximal inhibitory concentration (IC50) in the series with Coxsackievirus B3 and in the series on Enterovirus A71 were 910 µM and 2120 µM, respectively.

`COc1cc2cc[n+](CCc3cccc(Cl)c3)cc2cc1OC`: the CC50 at 48 h in series [1] was determined as 131 µM. The IC50 in the series with Coxsackievirus B3 is above 33.9 µM.

For the molecule `COc1cc2cc[n+](CCc3ccccc3)cc2cc1OC`, the CC50 at 48 h in series [1] was found to be 1010 µM. Further, in the series on Coxsackievirus B3, the IC50 was above 337 µM.

For `Oc1ccc2cc[n+](CCc3ccccc3)cc2c1`, the CC50 at 48 h in series [1] was 389 µM; in series [3], 534 µM. For the same molecule, the IC50 amounted to 25 µM in the series on Coxsackievirus B3 and 152 µM in the series on Enterovirus A71. Moreover, the selectivity ratio is 15.6 in series [2] and 3.5 in series [4].

On to `COc1cc2cc[n+](CCc3ccccc3C)cc2cc1OC`, for which the CC50 at 48 h in series [1] is 970 µM. For the same molecule, the IC50 with Coxsackievirus B3 was above 323 µM.
